# Calls of active or inactive are those of the source. The calls are words filed in the database; no cut-off is given here.
# Assays:
# [1] = Cytotoxicity against human HepG2A16 cells by MTT assay; assay type: cell-based
# Procedure, shortened: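 MTT viability assay on HepG2-A16 cells, giving CC50 values.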
# Plasmodium berghei [2] = assay: Antiplasmodial activity against Plasmodium berghei ANKA infected in mouse assessed as mouse survival time at 3 mg/kg/day, po for 4 consecutive days starting from 2 hrs post infection by MSF assay; assay type: functional
# Procedure, shortened: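 Swiss male mice (20 ± 2 g) infected i.p. with 10^7 P. berghei ANKA parasitized cells in 0.1 mL 0.9% saline (day 0). Oral dosing began 2 h post-infection and continued daily on days 0–3, five mice per batch. Test drugs were given at 50 mg/kg/day in water:DMSO and chloroquine diphosphate at 3 mg/kg/day; a vehicle control was included. Survival was checked daily, and parasitemia was read on day 4 by modified MSF assay.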
# [3] = (§1) Binding affinity to Plasmodium falciparum GRP94 nucleotide binding domain by SPR analysis
# Procedure, shortened: (§2)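 Purified PfHsp90 and PfGRP94 nucleotide-binding domains were amine-coupled to a CM5 chip (3000 and 7000 RU, respectively), with a blank reference surface. Seven compound concentrations (0.4 nM–1 mM) were injected in triplicate at 30 µL/min, 25 °C, in random order. Running buffer: 10 mM HEPES pH 7.4, 150 mM NaCl, 0.005% P20, 1% DMSO, 2 mM MgCl2. Kd came from double-referenced sensorgrams.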
# HSP90 = biological target: T1, HSP90 (Plasmodium falciparum 3D7, UniProt Q8IL32); assay: (§3) Binding affinity to Plasmodium falciparum HSP90 nucleotide binding domain by SPR analysis; procedure, shortened: as §2
# T1 sequence (Q8IL32 whole entry): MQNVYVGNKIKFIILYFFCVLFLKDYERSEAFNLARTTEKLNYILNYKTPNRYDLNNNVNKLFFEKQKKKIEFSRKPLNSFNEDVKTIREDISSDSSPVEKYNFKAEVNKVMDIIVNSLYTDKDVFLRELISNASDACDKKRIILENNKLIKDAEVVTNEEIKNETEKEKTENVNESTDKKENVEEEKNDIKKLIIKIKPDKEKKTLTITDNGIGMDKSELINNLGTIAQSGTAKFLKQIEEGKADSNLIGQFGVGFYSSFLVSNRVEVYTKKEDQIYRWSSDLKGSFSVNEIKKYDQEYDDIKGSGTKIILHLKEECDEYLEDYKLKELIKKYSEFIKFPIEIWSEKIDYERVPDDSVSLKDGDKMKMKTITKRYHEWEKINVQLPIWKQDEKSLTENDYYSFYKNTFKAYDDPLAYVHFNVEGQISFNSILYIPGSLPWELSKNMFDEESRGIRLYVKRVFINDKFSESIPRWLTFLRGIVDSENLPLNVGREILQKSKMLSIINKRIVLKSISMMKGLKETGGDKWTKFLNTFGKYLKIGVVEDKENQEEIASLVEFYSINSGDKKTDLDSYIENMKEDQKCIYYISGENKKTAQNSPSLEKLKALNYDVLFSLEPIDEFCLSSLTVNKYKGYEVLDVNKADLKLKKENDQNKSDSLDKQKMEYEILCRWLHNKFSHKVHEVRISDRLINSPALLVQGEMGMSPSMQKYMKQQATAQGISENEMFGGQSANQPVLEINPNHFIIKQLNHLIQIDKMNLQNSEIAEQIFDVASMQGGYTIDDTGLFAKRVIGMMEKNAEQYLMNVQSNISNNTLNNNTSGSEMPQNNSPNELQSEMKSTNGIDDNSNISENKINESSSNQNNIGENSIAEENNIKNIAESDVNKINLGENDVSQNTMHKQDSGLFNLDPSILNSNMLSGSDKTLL
# Plasmodium falciparum [4] = assay: Binding affinity to Plasmodium falciparum GRP94 nucleotide binding domain at 0.5 mM by SYPRO orange dye based DSF analysis
# Procedure, shortened: (§4)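 Recombinant P. falciparum Hsp90 or GRP94 nucleotide-binding domain (0.05–0.2 mg/mL, optimized per protein) in 25 mM HEPES pH 7.5, 250 mM NaCl. Compound final concentration was 0.5 mM, with SYPRO Orange at 1:1000. Samples were heated from 18 to 90 °C at 1 °C/min. Tm was taken as the Boltzmann-fit inflection point. ΔTm = Tm with ligand minus Tm without, and shifts beyond ±1 °C were counted significant.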
# [5] = biological target: T2, HSP90 (Plasmodium falciparum 3D7) (UniProt Q8IL32); assay: Binding affinity to Plasmodium falciparum HSP90 nucleotide binding domain at 0.5 mM by SYPRO orange dye based DSF analysis; procedure, shortened: as §4
# T2 sequence (whole entry): T1 sequence (Q8IL32 whole entry)
# [6] = Selectivity index, ratio of CC50 for human HepG2A16 cells to IC50 for GFP-fused Plasmodium berghei sporozoites infected in human HepG2A16 cells; assay type: toxicity, cell-based; conditions: read-out: Ratio CC50/IC50
# Procedure, shortened: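 HepG2-A16 cells were grown at 3 × 10^4 per well on collagen and infected with GFP P. berghei sporozoites (5 × 10^3 to 1 × 10^4 per well) from A. stephensi salivary glands. Compounds were added at infection, from 10 µg/mL top plus seven serial dilutions, and refreshed at 3 h and then every 24 h. After 40 h at 37 °C, EEFs were methanol-fixed, anti-Hsp70 immunolabelled and counted by high-content imaging. SI = HepG2 CC50 / liver-stage IC50.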
# Plasmodium falciparum [7] = assay: Antiplasmodial activity against multidrug-resistant Plasmodium falciparum C235 after 72 hrs by MSF assay; assay type: functional, organism-based; conditions: C235, 72 h
# Procedure, shortened: (§5)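 D6 and C235 strains from the Walter Reed Army Institute of Research were tested by the Malaria SYBR Green-I fluorescence assay.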
# Plasmodium falciparum [8] = assay: Antiplasmodial activity against multidrug-resistant Plasmodium falciparum FCR-3 by [3H]-hypoxanthine incorporation assay; assay type: functional, organism-based, FCR-3/Gambia
# Procedure, shortened: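 Blood-stage P. falciparum 3D7 and FCR-3 were tested by a modified [3H]-hypoxanthine incorporation assay. Chloroquine was the reference in all runs.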
# [9] = Selectivity index, ratio of CC50 for human HepG2A16 cells by MTT assay to IC50 for multidrug-resistant Plasmodium falciparum FCR-3; assay type: toxicity
# Procedure, shortened: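 HepG2-A16 human hepatoma cells were tested by MTT viability assay to give CC50. Blood-stage activity was measured against the multidrug-resistant P. falciparum FCR-3 strain by [3H]-hypoxanthine incorporation to give IC50. SI = CC50 HepG2 / FCR-3 IC50.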
# Plasmodium falciparum [10] = assay: Antiplasmodial activity against Plasmodium falciparum D6 after 72 hrs by MSF assay; assay type: functional, organism-based; conditions: D6, 72 h; procedure, shortened: as §5
# [11] = Selectivity index, ratio of CC50 for human primary hepatocytes to IC50 for Plasmodium falciparum FCR-3 sporozoites infected in human primary hepatocytes; assay type: toxicity, cell-based; conditions: read-out: Ratio CC50/IC50
# Procedure, shortened: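 Primary human hepatocytes were plated at 8 × 10^4 per well on collagen and infected with P. falciparum sporozoites (2.5 × 10^4 per well). Compounds were given at infection from 10 µg/mL plus seven dilutions, refreshed every 24 h, for 8 days. EEFs were read by Hsp70 immunostaining. […] Two independent experiments were run.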
# Plasmodium berghei [12] = assay: Antiplasmodial activity against GFP-fused Plasmodium berghei sporozoites infected in human HepG2A16 cells treated simultaneously with infection by fluorescence microscopic analysis; assay type: functional, organism-based; conditions: Plasmodium berghei, HepG2A16; read-out: IC50
# Procedure, shortened: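 HepG2-A16 cells (3 × 10^4/well, collagen-coated) infected with PbGFP sporozoites (5 × 10^3 to 1 × 10^4/well) and treated at the same time. Top concentration 10 µg/mL in DMEM, seven serial dilutions. Medium and compound renewed at 3 h and every 24 h. After 40 h at 37 °C: methanol fixation, anti-Plasmodium Hsp70 immunolabeling, Alexa 594 secondary, DAPI; high-content imaging.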
# [13] = Selectivity index, ratio of GI50 for African green monkey vero cells to IC50 for multidrug-resistant Plasmodium falciparum FCR-3; assay type: toxicity; conditions: read-out: Selectivity Index
# Plasmodium falciparum [14] = assay: Antiplasmodial activity against Plasmodium falciparum FCR-3 sporozoites infected in human primary hepatocytes treated simultaneously with infection by DAPI staining based HCS analysis; assay type: functional, organism-based, FCR-3/Gambia; conditions: Plasmodium falciparum, FCR-3/Gambia; read-out: IC50
# Plasmodium berghei [15] = assay: Antiplasmodial activity against Plasmodium berghei ANKA infected in mouse assessed as inhibition of parasitemia at 50 mg/kg/day, po for 4 consecutive days starting from 2 hrs post infection by MSF assay relative to control; assay type: functional
# Procedure, shortened: (§6)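 Swiss male mice (20 ± 2 g) infected ip with 10^7 P. berghei ANKA parasitized cells (day 0). Five per group dosed orally 2 h after infection and daily on days 0–3. Test compounds at 50 mg/kg/day in water:DMSO; chloroquine diphosphate at 3 mg/kg/day; vehicle controls. Parasitemia measured on day 4 by MSF assay; survival checked daily.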
# [16] = Cytotoxicity against human primary hepatocytes after 48 hrs by MTT assay; assay type: cell-based, Hepatocyte
# Procedure, shortened: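 Primary human hepatocytes seeded at 2 × 10^5/well and grown 24 h at 37 °C, 5% CO2. Compound dilutions added in triplicate for 48 h. MTT (2 mg/mL) added for 4 h, then DMSO for 20 min; absorbance read at 550 nm. Untreated and diluent controls included; CC50 calculated.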
# Plasmodium berghei [17] = assay: Antiplasmodial activity against Plasmodium berghei ANKA infected in Swiss mouse assessed as reduction in parasitemia at 50 mg/kg/day, po for 4 consecutive days by Giemsa staining based assay relative to control; assay type: functional; parameters: scale not given: the % may be the effect or the level left
# Plasmodium falciparum [18] = assay: as §1; procedure, shortened: as §2
# Plasmodium berghei [19] = assay: (§7) Antiplasmodial activity against GFP-fused Plasmodium berghei in Anopheles stephensi mosquitoes feeded on blood from infected mouse at 100 mg/kg, ip pretreated for 1.5 hrs followed by blood feeding of mosquito assessed as reduction in number of oocysts in mosquito midgut and measured at 8 days post mosquitoes infection by fluorescence microscopic method relative to control; assay type: functional; parameters: scale not given: the % may be the effect or the level left
# Procedure, shortened: (§8)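 Mice (two per group) infected ip with 200 µL PbGFP-infected RBCs (3000 parasites/µL); gametocytes checked at day 4. Compound given ip at 100 mg/kg in DMSO 1.5 h before A. stephensi fed 1 h on mice at 1% gametocytaemia. Untreated and DMSO-treated mice as controls. After 8 days, 30 mosquitoes per group dissected; midgut oocysts counted by fluorescence microscopy; inhibition relative to control oocyst numbers (100%).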
# [20] = biological target: T2, HSP90 (Plasmodium falciparum 3D7); assay: as §3; procedure, shortened: as §2
# Plasmodium berghei [21] = assay: as §7, with “infection” for “number”, “of” for “of oocysts in”, “mosquito” for “mosquito midgut”; assay type: functional; parameters: scale not given: the % may be the effect or the level left; procedure, shortened: as §8
# Plasmodium berghei [22] = assay: Antiplasmodial activity against Plasmodium berghei ANKA infected in mouse assessed as inhibition of parasitemia at 3 mg/kg/day, po for 4 consecutive days starting from 2 hrs post infection by MSF assay relative to control; assay type: functional; procedure, shortened: as §6
# [23] = Drug encapsulation in liposomes assessed as encapsulation efficiency in citrate/phosphate buffered measured after ultracentrifugation using compound addition to preformed liposomes by UV/Vis spectroscopy relative to untreated control; assay type: physicochemical; conditions: artificial membrane
# Procedure, shortened: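 Compound loaded into DSPC:cholesterol:DSPE-PEG2000-Mal:DOPE-Rho (84.5:10:5:0.5) liposomes using a citrate (pH 4.0)/PBS pH gradient. Drug measured by UV/vis after SDS disruption at each step: citrate liposomes, after buffer exchange to PBS (chloroquine added to preformed liposomes here), and after ultracentrifugation. Encapsulation efficiency = % of drug that is encapsulated out of total drug in the sample.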
# [24] = Plasmodium falciparum, FCR-3/Gambia, 3 h
smiles,measurement,setting,value
CCN(CC)CCCC(C)Nc1ccnc2cc(Cl)ccc12 (stereo unspecified) [CHLOROQUINE],CC50,[1]; HepG2A16 cells,137 µM
same,MSD,Plasmodium berghei [2],11 days
CC(C)NCC(O)Cn1c2ccc(Cl)cc2c2cc(Cl)ccc21 (stereo unspecified),Kd,[3],4.48 mM
same,Kd,HSP90,7 nM
same,Activity,Plasmodium falciparum [4],inactive
same,Activity,[5],inactive
OC(CN1CCN(Cc2ccccc2)CC1)Cn1c2ccc(Cl)cc2c2cc(Cl)ccc21 (stereo unspecified),Kd,[3],1.7e-05 mM
same,Kd,HSP90,27 nM
same,Activity,Plasmodium falciparum [4],inactive
same,Activity,[5],inactive
O=[N+]([O-])c1ccc(N2CCC(NCCC(O)c3ccc(F)c4ccccc34)CC2)c(C(F)(F)F)c1 (stereo in doubt; 8),selectivity ratio,[6],0.5
same,IC50,Plasmodium falciparum [7],130 nM
same,IC50,Plasmodium falciparum [8],150 nM
same,Ratio CC50/IC50,[9],38
same,IC50,Plasmodium falciparum [10],110 nM
same,selectivity ratio,[11],7.3
same,IC50,Plasmodium berghei [12],12.1 µM
same,CC50,[1],5.7 µM
same,selectivity ratio,[13],37
same,IC50,Plasmodium falciparum [14],1790 nM
same,inhibition in vivo at 50 mg/kg/day,Plasmodium berghei [15],96.4%
same,CC50 at 48 h,[16],13.1 µM
same,Activity,Plasmodium berghei [17],98%
O=[N+]([O-])c1ccc(N2CCC(NCCC(O)c3ccc(F)cc3)CC2)c(C(F)(F)F)c1 (stereo unspecified),Activity,Plasmodium falciparum [18],inactive
same,selectivity ratio,[6],0.6
same,Activity,Plasmodium berghei [19],70%
same,IC50,Plasmodium falciparum [8]; [24],480 nM
same,selectivity ratio,"[9]; HepG2A16 cells, read-out: Ratio CC50/IC50",22
same,Activity,[20],inactive
same,selectivity ratio,[11],11.4
same,IC50,Plasmodium berghei [12],18.2 µM
same,Activity,Plasmodium falciparum [4],inactive
same,CC50,[1]; HepG2A16 cells,10.4 µM
same,Activity,[5],inactive
same,IC50,Plasmodium falciparum [14],1710 nM
same,Activity,Plasmodium berghei [21],24%
same,CC50 at 48 h,[16],19.5 µM
COc1cc(NC(C)CCCN)c2ncccc2c1 (stereo unspecified) [PRIMAQUINE],selectivity ratio,[6],32.9
same,IC50,Plasmodium falciparum [8]; [24],1180 nM
same,selectivity ratio,[11],135
same,IC50,Plasmodium berghei [12],3.65 µM
same,CC50,[1]; HepG2A16 cells,120 µM
same,IC50,Plasmodium falciparum [14],400 nM
same,CC50 at 48 h,[16],54 µM
CCN(CC)CCCC(C)Nc1ccnc2cc(Cl)ccc12.O=P(O)(O)O.O=P(O)(O)O (stereo unspecified) [CHLOROQUINE PHOSPHATE],inhibition in vivo at 3 mg/kg/day,Plasmodium berghei [22],88.5%
same,Activity,[23],95.8%

# Source: ChEMBL document CHEMBL4152256, “Structure-activity relationship of new antimalarial 1-aryl-3-susbtituted propanol derivatives: Synthesis, preliminary toxicity profiling, parasite life cycle stage studies, target exploration, and targeted delivery” (Eur J Med Chem, 2018)
